Data as given in PubChem BioAssay.
Calls of active or inactive are those of the source.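 The calls were made as follows, unless noted: active = potentiation averaged over duplicate wells exceeding buffer-only control mean by more than 3 SD; inactive = the rest.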

Assays:
[1] = nonspecific flux increase, KCNQ1-free cells – parental CHO cells, counter-screen for KCNQ1 potentiator project (AID 493006;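 active = duplicate-averaged activation above buffer control mean plus 5 SD of those controls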); conditions: parental CHO-K1 cells, FluxOR thallium flux, at 10 µM; stronger effect = higher value
Method in brief: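 Assay system: Untransfected host CHO-K1 cells with FluxOR thallium dye | Probe or stimulus: Potassium/thallium depolarization pulse | Schedule: Overnight 37 °C plating, 90 min RT dye, 20 min compound | Detection: Kinetic thallium-flux fluorescence | Read-out: Max-minus-min fluorescence over baseline, percent of buffer-to-R-L3 span | Benchmarks: Low control buffer, high control R-L3 activator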

[2] = molecular target: Potassium voltage-gated channel subfamily KQT member 1 (Homo sapiens) (UniProt P51787); assay: enhancement of KCNQ1 channel thallium flux – FluxOR thallium flux, CHO cells, duplicates, confirmation (AID 493007); conditions: KCNQ1 cell line, FluxOR thallium flux fluorescence, at 10 µM; stronger effect = higher value, % of reference activator effect, buffer zero;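 as to outcome: cells depolarized by a potassium plus thallium sulfate stimulus after compound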
Chain of Potassium voltage-gated channel subfamily KQT member 1 (Homo sapiens) (P51787 whole entry, looked up): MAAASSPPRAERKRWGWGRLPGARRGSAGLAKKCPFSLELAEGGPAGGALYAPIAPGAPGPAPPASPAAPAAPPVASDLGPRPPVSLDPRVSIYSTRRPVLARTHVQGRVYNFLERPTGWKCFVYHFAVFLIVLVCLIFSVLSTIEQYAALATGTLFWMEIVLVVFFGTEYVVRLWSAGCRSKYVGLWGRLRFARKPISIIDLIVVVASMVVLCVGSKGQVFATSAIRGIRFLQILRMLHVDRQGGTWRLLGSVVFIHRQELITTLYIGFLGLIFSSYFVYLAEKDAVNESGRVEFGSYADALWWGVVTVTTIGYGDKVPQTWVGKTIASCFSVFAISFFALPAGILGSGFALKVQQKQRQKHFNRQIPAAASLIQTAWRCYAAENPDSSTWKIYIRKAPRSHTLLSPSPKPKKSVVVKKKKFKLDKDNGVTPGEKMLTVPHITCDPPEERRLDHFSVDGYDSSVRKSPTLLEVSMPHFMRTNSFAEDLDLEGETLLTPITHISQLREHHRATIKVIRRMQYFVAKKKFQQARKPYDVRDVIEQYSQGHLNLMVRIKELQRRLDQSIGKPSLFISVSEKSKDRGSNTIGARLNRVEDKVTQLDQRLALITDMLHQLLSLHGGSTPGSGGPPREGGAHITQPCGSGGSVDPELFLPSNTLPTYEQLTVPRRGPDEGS
Method in brief: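 Material: KCNQ1-expressing CHO cell line; Incubation: FluxOR dye loading 90 min, compound exposure 20 min, room temperature; Detection: FluxOR Tl+ flux fluorescence, 10 s baseline plus 110 s recording; Read-out: percent activation between buffer and R-L3 responses; Control set: buffer-only wells as 0% and R-L3 activator as 100%; Replication: duplicate wells per compound.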

[3] = molecular target: Potassium voltage-gated channel subfamily KQT member 2 (Rattus norvegicus) (UniProt O88943); assay: KCNQ2 thallium flux enhancement – KCNQ2-CHO-K1 cells, selectivity assay for KCNQ1 potentiator project (AID 493009;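 active = mean duplicate potentiation above the buffer control mean plus 5 SD of buffer wells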;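 also: assay conditions were tuned for KCNQ1 rather than KCNQ2 modulators; signal is max minus min fluorescence divided by baseline after thallium stimulus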); conditions: FluxOR thallium flux fluorescence, at 10 µM; stronger effect = higher value, scaled: buffer 0, activator control 100
Chain of Potassium voltage-gated channel subfamily KQT member 2 (Rattus norvegicus) (O88943 whole entry, looked up): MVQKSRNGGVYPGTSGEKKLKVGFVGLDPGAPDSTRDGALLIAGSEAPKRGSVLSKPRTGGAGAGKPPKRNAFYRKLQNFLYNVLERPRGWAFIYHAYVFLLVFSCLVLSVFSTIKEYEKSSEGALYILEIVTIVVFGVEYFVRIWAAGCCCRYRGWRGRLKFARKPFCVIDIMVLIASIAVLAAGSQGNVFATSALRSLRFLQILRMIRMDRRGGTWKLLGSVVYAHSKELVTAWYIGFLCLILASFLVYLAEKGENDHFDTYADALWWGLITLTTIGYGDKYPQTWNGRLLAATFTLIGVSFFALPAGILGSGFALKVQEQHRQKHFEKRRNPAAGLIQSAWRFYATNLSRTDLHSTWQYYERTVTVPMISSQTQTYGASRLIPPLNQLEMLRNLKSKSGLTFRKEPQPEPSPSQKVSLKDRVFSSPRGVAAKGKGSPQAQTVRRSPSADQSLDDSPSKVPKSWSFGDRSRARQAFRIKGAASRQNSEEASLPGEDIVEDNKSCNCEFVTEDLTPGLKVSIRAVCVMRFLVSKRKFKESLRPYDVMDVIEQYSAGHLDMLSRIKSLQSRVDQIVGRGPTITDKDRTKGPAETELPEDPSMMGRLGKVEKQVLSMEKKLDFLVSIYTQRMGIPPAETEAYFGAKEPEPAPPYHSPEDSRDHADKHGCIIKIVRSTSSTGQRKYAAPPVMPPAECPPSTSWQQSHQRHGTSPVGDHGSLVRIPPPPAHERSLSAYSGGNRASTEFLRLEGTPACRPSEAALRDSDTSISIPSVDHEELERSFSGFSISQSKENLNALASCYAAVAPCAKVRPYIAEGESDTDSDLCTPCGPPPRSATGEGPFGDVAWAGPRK

[4] = molecular target: Potassium voltage-gated channel subfamily KQT member 1 (Homo sapiens) (UniProt P51787); assay: KCNQ1 activators by electrophysiology – IonWorks patch clamp, KCNQ1-CHO cells, orthogonal assay for KCNQ1 potentiator project, confirmation (AID 493184;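 active = current rise at least 3 SD above the untreated control mean in each of two repeat wells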;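 as to current potentiation: percent change of the same well's current before compound addition so 0% = no change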); conditions: automated patch clamp current, at 10 µM; stronger effect = higher value
Method in brief: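 assay system = KCNQ1-expressing CHO cells | medium = external bath solution at pH 7.4 | probe or stimulus = 2,000 ms depolarization, -90 to +40 mV | compound dosing = 10 µM final, single point | measured by = automated voltage clamp, amphotericin B perforated patch | measure = percent current increase versus pre-compound level | replication = duplicates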

SMILES	activation [1]	potentiation [2]	potentiation [3]	outcome [4]	outcome [3]	outcome [1]	outcome [2]	current potentiation [4]
N#C/C=C1/NC(=O)c2ccccc2S1	138% (active)	22.5% (active)	166% (active)	inactive	–	–	–	–
COc1cc(Br)cc(/C=N/c2ncn[nH]2)c1O	140% (active)	18.5% (active)	–	inactive	inactive	–	–	–
COc1ccccc1/C=C1\N=C(C(C)(C)C)OC1=O	–	–	–	inactive	inactive	inactive	inactive	–
CCOC(=O)c1ccc(-c2ccc(C3Nc4ccccc4C(=O)N3O)o2)cc1 (stereo unspecified)	–	–	–	inactive	inactive	inactive	inactive	–
c1ccc2c(c1)CSc1sccc1C2=C1CCNCC1	–	–	–	inactive	inactive	inactive	inactive	–
C[C@@H](NC(=O)OC(C)(C)C)c1nnc(S(=O)(=O)Cc2ccccc2)o1	–	–	158% (active)	inactive	–	inactive	inactive	–
O=C(O)CCCN1C(=O)C2C3c4ccccc4C(c4ccccc43)[C@@H]2C1=O (stereo partly specified)	–	–	–	inactive	inactive	inactive	inactive	–
COc1ccc(CCN=C(N)NS(=O)(=O)c2ccc(F)cc2)cc1OC	–	–	–	inactive	inactive	inactive	inactive	–
CC1(C)CC[C@]2(C(=O)O)CC[C@]3(C)C(=CCC4[C@@]5(C)CC[C@H](O)C(C)(C)C5[C@H](O)C[C@]43C)[C@@H]2C1 (stereo partly specified)	184% (active)	40.5% (active)	182% (active)	inactive	–	–	–	–
Cc1nc2sc(C(c3ccccc3)N3CCN(C(=O)c4ccco4)CC3)c(O)n2n1 (stereo unspecified)	–	–	–	inactive	inactive	inactive	inactive	–
CCN(c1ccc(NS(=O)(=O)c2cc(Cl)ccc2Cl)cc1)C(C)C	–	–	–	inactive	inactive	inactive	inactive	–
CC(=O)N(C)c1ccc(NC(=O)Cc2cccc3ccccc23)cc1	–	–	–	inactive	inactive	inactive	inactive	–
CCOC(=O)C1(CCCc2ccccc2)CCN(Cc2cnc(C)s2)CC1	–	–	–	inactive	inactive	inactive	inactive	–
O=c1c2cc(Cl)ccc2nc(-c2ccccc2)n1O	298% (active)	82.5% (active)	269% (active)	inactive	–	–	–	–
C/C(N)=C(/C#N)C(=O)CSc1nc2ccccc2c(=O)n1Cc1ccc(F)cc1	178% (active)	48.5% (active)	194% (active)	inactive	–	–	–	–
COc1cccc(N=Nc2ccc(O)c3ncccc23)c1	166% (active)	44% (active)	170% (active)	inactive	–	–	–	–
Cc1ccccc1NC(=S)NNC(=O)c1csc2c1CCC(C)C2 (stereo unspecified)	174% (active)	30% (active)	200% (active)	inactive	–	–	–	–
COc1ccc(NC(=O)CN(C)C(=O)c2ccc(N3CCOCC3)c([N+](=O)[O-])c2)cc1	151% (active)	22% (active)	186% (active)	inactive	–	–	–	–
S=c1nc(-c2ccc(Br)cc2)oc2c1CCCC2	–	37% (active)	–	inactive	inactive	inactive	–	–
CC(C)n1c(O)c(N=NC(=O)C2COc3ccccc3O2)c2ccccc21 (stereo unspecified)	234% (active)	66.5% (active)	208% (active)	inactive	–	–	–	–
COc1cccc(CNC(=O)C2CCN(S(=O)(=O)c3ccc(-n4cnnn4)cc3)CC2)c1	–	–	–	inactive	inactive	inactive	inactive	–
COc1ccccc1C(=O)NNC(=O)C(=O)Nc1ccc(C)c(Cl)c1	552% (active)	235% (active)	512% (active)	inactive	–	–	–	–

SMILES	activation [1]	potentiation [2]	potentiation [3]	outcome [4]	outcome [3]	outcome [1]	outcome [2]	current potentiation [4]
CC1CCc2sc(-c3n[nH]c(=S)o3)cc2C1 (stereo unspecified)	207% (active)	30% (active)	179% (active)	inactive	–	–	–	–
S=c1nc(C2CCCCC2)n(-c2ccccc2)[nH]1	356% (active)	117% (active)	362% (active)	inactive	–	–	–	–
CC1(C)CC(=O)C2=C(C1)N(c1cccc(Cl)c1)C(=O)NC2(C(F)(F)F)C(F)(F)F	–	19.5% (active)	–	inactive	inactive	inactive	–	–
O=Cc1ccc2noc(-c3ccc(Cl)cc3)c2c1	–	–	–	inactive	inactive	inactive	inactive	–
CC(C)(C)CC(C)(C)NCC(O)COCCOc1ccc(Br)cc1 (stereo unspecified)	–	–	–	inactive	inactive	inactive	inactive	–
O=C(NNC(=S)NC(=O)c1sc2ccccc2c1Cl)c1ccc(Cl)cc1	320% (active)	168% (active)	319% (active)	inactive	–	–	–	–
CCNC(=S)Nc1nc2c(cc1C(=O)OCC)CCCC2	140% (active)	35% (active)	177% (active)	inactive	–	–	–	–
Cc1[nH]n(-c2ccccc2)c(=O)c1N=Nc1nccs1	816% (active)	418% (active)	787% (active)	–	–	–	–	20.9% (active)
Cc1nn(CC(=O)NC(C)c2ccccc2)c(=O)c2ccccc12 (stereo unspecified)	150% (active)	85.5% (active)	172% (active)	inactive	–	–	–	–
Cc1ccc(CN2CCN(/N=C/C(Br)=C\c3ccccc3)CC2)cc1	–	–	–	inactive	inactive	inactive	inactive	–
Cn1nccc1C(=O)NC(=S)Nc1cc(Cl)cc(Cl)c1	141% (active)	20.5% (active)	178% (active)	inactive	–	–	–	–
Cn1c(=O)n(CCc2ccccc2)c2ccccc21	–	–	–	inactive	inactive	inactive	inactive	–
C/C(=C/CCC(C)[C@H]1CC[C@@]2(C)C3=C(CC[C@]12C)[C@@]1(C)CCC(=O)C(C)(C)[C@@H]1CC3)C(=O)O (stereo partly specified)	829% (active)	298% (active)	680% (active)	inactive	–	–	–	–
COc1ccc(C2NC(c3ccc(OC)c(OC)c3OC)C(C)C(=O)C2C)c(OC)c1OC (stereo unspecified)	–	–	–	inactive	inactive	inactive	inactive	–
COC(=O)COc1ccc(-c2ccccc2)cc1C=O	179% (active)	34.5% (active)	216% (active)	inactive	–	–	–	–
CCOC(=O)c1cccc(NC(=O)CCc2ccccc2)c1	–	–	–	inactive	inactive	inactive	inactive	–
C/C(Cl)=C\Cn1c(O)c(N=NC(N)=S)c2cc(Br)ccc21	–	70.5% (active)	–	inactive	inactive	inactive	–	–
CC1CN(S(=O)(=O)c2ccc(Cl)c(C(F)(F)F)c2)CC(C)O1 (stereo unspecified)	–	–	–	inactive	inactive	inactive	inactive	–
O=c1sc(N2CCN(c3ccccc3F)CC2)nc2ccsc12	–	–	–	inactive	inactive	inactive	inactive	–
CC(=O)c1c(NC(=O)c2ccccc2)[nH]c(-c2ccccc2)nc1=S	230% (active)	67% (active)	236% (active)	inactive	–	–	–	–
O=C(CN1C2=NCCCN2c2ccccc21)c1ccc2c(c1)OCO2	–	–	–	inactive	inactive	inactive	inactive	–
N=c1ncn(Cc2ccccc2)c2nc(SCCOc3ccccc3)[nH]c12	–	–	–	inactive	inactive	inactive	inactive	–

SMILES	activation [1]	potentiation [2]	potentiation [3]	outcome [4]	outcome [3]	outcome [1]	outcome [2]	current potentiation [4]
CCOc1ccc2nc(N3C(=O)/C(=C/c4ccccc4)NC3=S)sc2c1	442% (active)	367% (active)	700% (active)	inactive	–	–	–	–
O=Cc1c(F)cccc1N1CCCC1	–	–	150% (active)	inactive	–	inactive	inactive	–
Cc1ccc(N2C(=O)N3[C@H](c4ccc(F)cc4)[C@@H]4C(=O)N(C5CCCCC5)C(=O)[C@@H]4[C@]3(Cc3ccccc3)C2=O)cc1	–	–	–	inactive	inactive	inactive	inactive	–
Cc1ccc2cc3cc(C(=O)NC4CC4)oc3nc2c1	–	–	–	inactive	inactive	inactive	inactive	–
CC(C)c1nc2oc3c(NCC4CCCO4)ncnc3c2c2c1COC(C)(C)C2 (stereo unspecified)	–	–	–	inactive	inactive	inactive	inactive	–
Cc1ccc(C)c(NC(=S)N/N=C2/CCCCc3ccccc32)c1	140% (active)	37% (active)	164% (active)	inactive	–	–	–	–
CC(/C=C1\SC(=S)N(c2ccc(C(=O)O)cc2)C1=O)=C\c1ccccc1	–	–	–	inactive	inactive	inactive	inactive	–
O=c1c(-c2ccc(Cl)cc2)[n+]([O-])c2ccccc2n1O	190% (active)	–	184% (active)	inactive	–	–	inactive	–
CCN(CC)C(=S)NC(=O)c1ccc(OC)c(Br)c1	209% (active)	63.5% (active)	209% (active)	inactive	–	–	–	–
Cc1ccc(C2c3c(-c4ccccc4O)n[nH]c3C(=O)N2Cc2ccncc2)cc1 (stereo unspecified)	–	–	–	inactive	inactive	inactive	inactive	–
Cc1ccc(-c2n[nH]c(=S)nc2-c2ccc(C)cc2)cc1	160% (active)	32% (active)	159% (active)	inactive	–	–	–	–
CCn1ncc(Cl)c1C(=O)NC(=S)Nc1ccccc1Br	272% (active)	200% (active)	340% (active)	inactive	–	–	–	–
O=C(CSc1nc2cc(Cl)ccc2s1)c1ccco1	–	24% (active)	–	inactive	inactive	inactive	–	–
O=[N+]([O-])c1ccc(/C=C/C2=NN(c3ccccc3)C(c3ccco3)C2)o1 (stereo unspecified)	–	–	–	inactive	inactive	inactive	inactive	–
O=C(NC(=S)Nc1ccccc1)c1cc(-c2ccccc2)nc2ccccc12	158% (active)	75% (active)	194% (active)	inactive	–	–	–	–
CCOc1ccc2nc(/N=C/c3c(C)[nH]n(-c4ccc(C)cc4)c3=O)sc2c1	356% (active)	120% (active)	332% (active)	inactive	–	–	–	–
CCOc1ccc(S(=O)(=O)Nc2cc(OC)ccc2OC)cc1	–	–	–	inactive	inactive	inactive	inactive	–
O=c1[nH]c(=S)[nH]c2sc3c(c12)CCCCCC3	138% (active)	–	–	inactive	inactive	–	inactive	–
O=C(Nc1ccc2[nH]c(=S)sc2c1)c1ccccc1	–	52% (active)	154% (active)	inactive	–	inactive	–	–
COC(=O)c1ccc(CSc2ncnc3c2sc2nc(N4CCOCC4)c4c(c23)CCCC4)o1	–	–	–	inactive	inactive	inactive	inactive	–
